Measured values published in ChEMBL document CHEMBL4665889, “Design, Synthesis, and Pharmacological Characterization of a Neutral, Non-Prodrug Thrombin Inhibitor with Good Oral Pharmacokinetics” (J Med Chem, 2020).

Columns and labels:
[1] = Oral bioavailability in Wistar Hannover rat at 1 mg/kg by LC-MS/MS analysis; assay type: ADME, organism-based; details: in vivo, time <=24 hrs
Outline: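 Catheterized male Wistar Hannover rats dosed by gavage at 1 mg/kg in 10% ethanol/40% PEG/50% water. Blood taken via catheter at 0.083 to 24 h. Plasma precipitated with acetonitrile and analysed by LC-MS/MS. Bioavailability derived against iv dosing at 0.3 to 0.5 mg/kg.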

[2] = Clearance in Wistar rat hepatocytes at 1 uM incubated up to 90 mins by LC-MS/MS analysis; assay type: ADME, cell-based, Hepatocyte; details: Wistar
Outline: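 Fresh male Wistar rat hepatocytes, 1 × 10⁶ viable cells/mL, in Williams' medium E at 37 °C, pH 7.4, with 1 μM substrate and <1% acetonitrile. Samples at 2–90 min quenched in acetonitrile and analysed by LC-MS/MS.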

[3] = Permeability from apical to basolateral side in human Caco2 cells incubated for 2 hrs by LC-MS/MS analysis; assay type: ADME, cell-based; details: Caco-2
Outline: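 Caco-2 cells grown 15 d on 0.4 μm inserts, TEER ≥600 Ω. Compound (DMSO stock diluted 100-fold) in HBSS pH 7.4 with 10 mM HEPES and 20 mM glucose, added apically or basolaterally. Incubated 2 h at 37 °C and analysed by LC-MS/MS. Papp = (Vr/P0)·(1/S)·(P2/t); mean and SD.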

[4] = AUC/dose in Wistar Hannover rat at 0.3 to 0.5 mg/kg, iv by LC-MS/MS analysis; assay type: ADME, organism-based; details: in vivo, dose 0.3-0.5 mg/kg, time <=24 hrs
Outline: (§1)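 Male Wistar Hannover rats, catheterized under isoflurane; one day later iv injection into lateral tail vein at 0.3 to 0.5 mg/kg in plasma containing 2% DMSO. Blood sampled via catheter from 0.033 to 24 h. Plasma precipitated with acetonitrile, analysed by LC-MS/MS (10 mM ammonium acetate pH 3.0/acetonitrile gradient). PK parameters calculated from plasma concentrations.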

[5] = Half life in Wistar Hannover rat at 0.3 to 0.5 mg/kg, iv by LC-MS/MS analysis; assay type: ADME, organism-based; details: in vivo, dose 0.3-0.5 mg/kg, time <=24 hrs; outline: as §1
[6] = biological target: T1, Nuclear receptor subfamily 1 group I member 2 (Homo sapiens, UniProt O75469); test: Activation of human PXR expressed in human HepG2 cells; assay type: ADME, cell-based
T1 sequence (O75469 whole entry): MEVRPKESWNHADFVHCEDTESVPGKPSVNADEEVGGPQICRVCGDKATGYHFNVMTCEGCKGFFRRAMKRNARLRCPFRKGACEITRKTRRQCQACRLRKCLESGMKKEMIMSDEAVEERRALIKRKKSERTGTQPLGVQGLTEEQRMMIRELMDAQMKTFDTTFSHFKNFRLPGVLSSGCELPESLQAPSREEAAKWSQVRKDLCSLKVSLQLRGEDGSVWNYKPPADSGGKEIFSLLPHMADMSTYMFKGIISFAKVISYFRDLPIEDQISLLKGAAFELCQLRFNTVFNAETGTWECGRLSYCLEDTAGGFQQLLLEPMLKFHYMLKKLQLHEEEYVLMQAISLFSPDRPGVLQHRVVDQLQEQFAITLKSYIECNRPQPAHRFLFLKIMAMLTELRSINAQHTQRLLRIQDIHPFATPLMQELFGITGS
Outline: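 HepG2 cells transiently co-transfected with human PXR and a luciferase reporter under the human CYP3A4 promoter, 48 h before readout. 24 h after seeding, 1:3 serial dilutions (2 nM to 50 μM, 0.5% DMSO) added. Luminescence normalized to rifampicin (100%) and DMSO (0%). MEC is the lowest concentration raising signal above 4-fold SD of DMSO background.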

Plasma = test: Anticoagulation activity in human plasma assessed as drug level causing doubling of prothrombin time incubated for 3 mins; assay type: functional; details: 0.05 h
Outline: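 Citrated human plasma (0.11 M citrate 1:9, spun ~4000g 15 min) incubated with compound at 37 °C for 3 min. Clotting started with thromboplastin and time to coagulation recorded. Value is the concentration doubling clotting time (PT or aPTT).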

[7] = MRT in Wistar Hannover rat at 0.3 to 0.5 mg/kg, iv by LC-MS/MS analysis; assay type: ADME, organism-based; details: in vivo, dose 0.3-0.5 mg/kg, time <=24 hrs; outline: as §1
[8] = biological target: T1, Nuclear receptor subfamily 1 group I member 2; test: Activation of human PXR human hepatocytes assessed as induction of CYP3A4 mRNA expression incubated for 48 hrs by qPCR analysis; assay type: ADME, tissue-based, Hepatocyte
Outline: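 Human hepatocytes in collagen sandwich, cultured 1 d, then treated with eight 1:3 serial concentrations for 2 consecutive days with daily media change. mRNA isolated on magnetic beads, reverse transcribed, and quantified by TaqMan qRT-PCR against actin/tubulin. Fold induction over vehicle by ΔΔCt; NOEL reported.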

[9] = Ratio of drug level in blood to plasma in Wistar Hannover rat at 0.3 to 0.5 mg/kg, iv by LC-MS/MS analysis; assay type: ADME, organism-based; details: blood and plasma, dose 0.3-0.5 mg/kg, time <=24 hrs
[10] = Volume of distribution at steady state in Wistar Hannover rat at 0.3 to 0.5 mg/kg, iv by LC-MS/MS analysis; assay type: ADME, organism-based; details: in vivo, dose 0.3-0.5 mg/kg, time <=24 hrs, read-out: Vdss; outline: as §1
Cytochrome P450 = test: Inhibition of CYP450 (unknown origin) at 20 uM; assay type: ADME, protein assay; details: human
[11] = Blood clearance in Wistar Hannover rat at 0.3 to 0.5 mg/kg, iv by LC-MS/MS analysis; assay type: ADME, organism-based; details: whole blood, dose 0.3-0.5 mg/kg, time <=24 hrs; outline: as §1

- bioavailability [1]: 46%
- CLhep predicted at 1 µM [2]: 38.3 mL/min/kg
- Papp A→B at 2 h [3]: 12.6 ×10⁻⁶ cm/s
- AUC/dose [4]: 0.48 kg·h/L
- half-life [5]: 1.3 h
- MEC [6]: 0.69 µM
- MRT [7]: 1.1 h
- blood plasma ratio [9]: 1.24
- Vd [10]: 2.4 L/kg
- inhibition (INH) (Cytochrome P450): Not Active
- clearance [11]: 28.3 mL/min/kg
SMILES: COc1cc(C(=O)N2CC[C@@H](O)[C@H](C)C2)cc2nc(NCc3cccc(Cl)c3)oc12
- 2PT (Plasma): 6 µM
- NOAEL [8]: 370 ng/mL
